Bioassay records as filed in PubChem.
Sampled rows, rich in hits. Any-hit rate of the full collection: about 4.1%.
H9c2 TAG inh – inhibitors of triacylglycerol accumulation, primary screen, cell-based, uHTS, fluorescence, H9c2; AID 651582, 2012; 0.66% of 230,000 active; H9c2 cells, Nile Red lipid (TAG) fluorescence; cells loaded with 200 µM oleic acid; inhibition, % at 12.5 µM;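 active = pattern-corrected inhibition of lipid staining of at least 50% with the nuclear-stain viability signal not falling by more than 50%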;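 also: 0% = DMSO wells and 100% = triacsin C control wells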
SMARCA2 act – SMARCA2 (BRM) function activators, primary screen, cell-based, luminescence, high throughput; activation, % at 9.1 µM; MG213 cells, MMTV-luciferase reporter, dexamethasone, overnight; 1% of 370,000 active; in the data active = activation above about 7.8%;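 also: 0% = vehicle wells and 100% = reference activator wells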
TbMetRS inhib – T. brucei MetRS inhibitors, primary screen, biochemical, luminescence | inhibition, % at 11.9 µM | methionyl-tRNA synthetase (Trypanosoma brucei brucei) | 0.4% of 360,000 active | purified T. brucei MetRS, ATP depletion, Kinase-Glo luminescence | AID 624268, 2012;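 active = inhibition above a per-plate cutoff of the control wells' mean inhibition plus 3 SD, cut at about 5.5% in these data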;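 also: 0% = DMSO wells median and 100% = median of wells with control inhibitor compound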
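Dosing: 11.9 µM compound single dose, 0.9% DMSO; Assay system: purified T. brucei MetRS enzyme; Measured by: Kinase-Glo luciferase luminescence reporting remaining unconsumed ATP; Schedule: 15 min plus 2 h at 25 °C.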
AHR act – AHR activators, primary screen, cell-based, luminescence, luciferase reporter, human; AHR-responsive luciferase reporter cells; Aryl hydrocarbon receptor (Homo sapiens), P35869; 2.5% of 320,000 active; activation, % at 5 µM; in the data active = activation above about 47%;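 also: 0% = vehicle wells and 100% = reference agonist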
Target sequence (P35869 whole entry, looked up): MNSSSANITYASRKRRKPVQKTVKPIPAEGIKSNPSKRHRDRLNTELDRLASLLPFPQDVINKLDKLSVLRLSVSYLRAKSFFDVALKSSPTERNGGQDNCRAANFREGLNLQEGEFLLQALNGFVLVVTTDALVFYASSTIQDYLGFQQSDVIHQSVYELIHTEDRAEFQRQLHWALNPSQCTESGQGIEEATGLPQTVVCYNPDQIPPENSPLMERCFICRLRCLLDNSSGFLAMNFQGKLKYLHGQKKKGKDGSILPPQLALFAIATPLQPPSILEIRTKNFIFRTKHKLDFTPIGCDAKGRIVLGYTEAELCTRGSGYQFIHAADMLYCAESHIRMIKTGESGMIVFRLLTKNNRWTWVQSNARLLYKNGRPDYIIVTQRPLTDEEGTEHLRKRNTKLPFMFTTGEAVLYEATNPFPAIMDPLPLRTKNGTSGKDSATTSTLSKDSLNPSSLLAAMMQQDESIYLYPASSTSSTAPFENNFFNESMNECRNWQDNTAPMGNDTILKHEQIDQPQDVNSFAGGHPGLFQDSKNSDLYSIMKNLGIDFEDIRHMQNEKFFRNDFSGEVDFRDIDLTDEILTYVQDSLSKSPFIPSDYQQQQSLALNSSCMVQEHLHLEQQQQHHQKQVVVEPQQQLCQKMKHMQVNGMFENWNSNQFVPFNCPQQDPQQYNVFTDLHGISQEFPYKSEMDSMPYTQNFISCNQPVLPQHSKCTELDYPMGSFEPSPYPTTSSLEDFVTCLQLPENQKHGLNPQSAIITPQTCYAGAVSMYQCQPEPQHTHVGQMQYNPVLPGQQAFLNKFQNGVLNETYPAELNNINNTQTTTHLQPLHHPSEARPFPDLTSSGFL
Efflux pump mplx – inhibitors of Candida efflux pumps in yeast, primary screen, S. cerevisiae, Nile Red, multiplex; inhibition, % at 10 µM; S. cerevisiae Candida pump triplex; AID 485275, 2010; 0.44% of 330,000 active;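 active = plate passing quality check with inhibition over a set limit, or well fluorescence over plate mean plus 4 SD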;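 also: Nile Red retained in pooled yeast measured as flow cytometry median fluorescence; 0% = buffer negative control and 100% = Enniatin B positive control; higher means more Nile Red kept so more efflux inhibition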
SMARCA2 act conf – SMARCA2 (BRM) function activators, confirmation, cell-based, luminescence, triplicate | MG213 cells, MMTV-luciferase with dexamethasone, overnight; MG213 cells expressing E1A, Rb sequestered; DMSO wells 0%, reference activator 100% | activation, % at 9.1 µM | shares compounds with SMARCA2 act | 30% of 3,500 active;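 active = activation above its plate's cutoff, the mean activation of tested wells plus 3 SD, cut at about 7.9% in these data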
GAL4-VP16 Luc – GAL4-VP16 luciferase reporter activation, counter-screen for SMARCA2 (BRM) activator project, cell-based, pG5luc, luminescence, high throughput; shares compounds with SMARCA2 act; HEK293 GAL4-VP16 pG5luc reporter; scaled: DMSO wells 0%, SAHA wells 100%; activation, % at 9.1 µM; 41% of 3,500 active; AID 686939, 2013;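 active = activation above the solvent-only control well mean plus 3 SD, averaged across control plates, cut at about 5.2% in these data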
The depositor's hits bear a star; . = not tested or not shown.

SMILES | H9c2 TAG inh | SMARCA2 act | TbMetRS inhib | AHR act | Efflux pump mplx | SMARCA2 act conf | GAL4-VP16 Luc
O=C(Nc1ccc(OC(F)F)c(Cl)c1)c1ccccn1 | 7 | 12* | -1 | -2 | 0 | 11* | 19*
CCOC(=O)C1CCCCN1Cc1cccc(F)c1 (stereo not drawn) | . | 8.8* | -1 | -2 | 0 | 1 | 0
c1ccc(-c2noc(-c3ccc4c(c3)OCO4)n2)nc1 | . | -2 | -5 | -7 | 0 | . | .
O=S(=O)(Nc1ccc(-c2nc3cccnc3s2)cc1)c1cc(F)ccc1F | -1 | 3 | -1 | 38 | 0 | . | .
COc1cc(/C=C(\C#N)c2nc3ccccc3[nH]2)cc(OC)c1O | 15 | 8.2* | 3 | 15 | 0 | 5 | 5.7*
COc1ccc2c(C)nc(Nc3nc(C)c(C)c(=O)[nH]3)nc2c1 | 125 | 6 | -1 | -7 | 0 | . | .
CCc1c(O)nc(SCC(=O)NC(C)(C)C)n(-c2ccccc2)c1=O | -19 | 8.1* | 0 | 0 | 0 | -3 | 2
C=CS(=O)(=O)N(Cc1ccc(C)cc1)[C@@H](CO)C(=O)OC | . | -1 | . | . | . | . | .
NC(=O)N/N=C\c1cc(Br)ccc1O | . | -1 | 0 | 28 | 0 | . | .
CC1CCN(c2ccc(C(=O)O)cc2NS(=O)(=O)c2ccc(Cl)s2)CC1 | . | -5 | . | . | . | . | .
COc1cccc2nc3c(C(=O)NCCN(C)C)cccc3cc12 | 116 | 10* | 0 | . | . | 42* | 2
C=C(C)C(=O)Oc1ccc(N=Nc2ccc(C)cc2)ccc1=O | 17 | 19* | 0 | . | . | -1 | 9.1*
CC(=O)Nc1ccc(-c2c(C)cc3oc(=O)cc(-c4ccccc4)c3c2C)cc1 | 1 | 9.2* | -1 | . | 0 | -2 | 2
COC(=O)c1[nH]c2cccc(C)c2c1NC(=O)CN1CCN(C(=O)c2ccco2)CC1 | 1 | 2 | -1 | 7 | 0 | . | .
COc1cc(/C=C/c2ccc3c(Br)cc(Br)c(O)c3n2)ccc1O | . | 8.7* | 1 | -1 | 0 | -16 | 7.9*
O=C(CSc1nnc(COc2ccccc2)n1-c1ccc(Cl)cc1)Nc1ccc(OCc2ccccc2)cc1 | . | 5 | . | . | . | . | .
Cc1ccc(NC(=O)c2ccccc2Cl)c(Cl)c1 | 3 | 13* | -1 | 16 | 0 | 11* | 5.5*
Cc1ccc2nc(Cl)c3cc(C(=O)NCCCN4CCCC4)sc3c2c1 | 27 | 14* | 0 | 8 | 0 | 10* | 1
COc1ccc(-c2cc(-c3nnc(SCC(=O)Nc4ccc(-c5nc6ccc(C)cc6s5)cc4)n3N)[nH]n2)cc1 | . | 7 | . | . | . | . | .
COc1ccc(C(=O)OCC(=O)Nc2ccc(F)c(F)c2F)cc1OC | -3 | 10* | -1 | 2 | 0 | 1 | -1
COc1cc(C(=O)Nc2ccc3c(c2)OCO3)ccc1OCc1c(C)noc1C | 6 | 8.4* | -1 | 9 | 0 | 6 | 0
COc1ccc(C)cc1Nc1n[n+](-c2ccccc2)c(-c2cc([N+](=O)[O-])cc(OC)c2O)s1 | 10 | . | 0 | 10 | 0 | . | .
O=c1c2ccccc2nc(/C=C/c2ccc(Br)cc2)n1CCO | 9 | -2 | 0 | 4 | 0 | . | .
Cc1ccsc1C(=O)NNC(=O)C1CC=CCC1C(=O)O (stereo not drawn) | 4 | 8.6* | 0 | 17 | 0 | 3 | 2
Cc1cc(C)nc(NS(=O)(=O)c2ccc(NC(=O)C3CC(=O)N(c4ccccc4)C3)cc2)n1 (stereo not drawn) | . | 8.2* | 0 | 6 | 0 | -2 | 1
SMILES | H9c2 TAG inh | SMARCA2 act | TbMetRS inhib | AHR act | Efflux pump mplx | SMARCA2 act conf | GAL4-VP16 Luc
COc1cc(NC(C)=O)ccc1NC(=O)c1cc2ccccc2o1 | 5 | 2 | 0 | 3 | 0 | . | .
CC(COc1cccc([N+](=O)[O-])c1)CN1CCC(C(O)(c2ccccc2)c2ccccc2)CC1 (stereo not drawn) | . | -4 | . | . | . | . | .
CN1[C@H](Cc2ccccc2)COc2cc(N3CCSCC3)ccc2S1(=O)=O | . | -5 | . | . | . | . | .
C[C@H](O)[C@@H]1CN2CCc3c([nH]c4cccc(-c5ccccc5)c34)[C@@H]2C[C@@H]1N(C)C(=O)C1CCCCC1 | . | 9.7* | . | . | . | -3 | 0
COC(=O)c1ccccc1NC(=O)N1CCc2ccc(NC(=O)c3ccccn3)cc2C1 | . | 8.1* | -1 | 41 | -2 | 6 | 7.5*
N#CC(C#N)=C1SC(=Nc2ccccc2)C(=Nc2ccccc2)N1c1ccccc1 | 4 | 14* | 0 | . | . | -3 | 4
Cc1ccc(C(=O)/C=C\C(=O)c2ccc(C)cc2)cc1 | . | 2 | 0 | 0 | 0 | . | .
N#Cc1ccc(NCCc2ccccn2)c([N+](=O)[O-])c1 | -1 | -2 | 1 | 7 | 0 | . | .
O=C(NNCc1ccccc1)c1ccccn1 | 4 | 15* | 0 | . | . | 4 | 16*
CC(C)c1c(C(=O)Nc2ccccc2)c(-c2ccccc2)c(-c2ccc(F)cc2)n1CC[C@@H](O)C[C@@H](O)CC(=O)O | -15 | 17* | -1 | . | . | 13* | -1
O=C(Cn1c(=O)c2sccc2n(Cc2ccc([N+](=O)[O-])cc2)c1=O)NCCc1ccccc1 | . | 10* | -1 | 1 | 0 | -6 | 0
CCCCCCCCN1CCS(=O)(=O)N(Cc2ccc(F)cc2)C(C(=O)OC)C1 (stereo not drawn) | . | 0 | . | . | . | . | .
COc1ccccc1NC(=S)N(CCCN(C)C)Cc1cc2cc3c(cc2[nH]c1=O)OCO3 | 6 | 8.0* | 0 | 14 | 0 | -1 | 0
C=CCn1c(COc2ccc(C)cc2)nnc1SCC(=O)c1ccc(-c2ccccc2)cc1 | . | -5 | . | . | . | . | .
COc1ccc(-c2ccc3[nH]c4c(c3c2)CCN2C[C@@H]([C@H](C)O)[C@@H](N(C)C(=O)Nc3cc(Cl)cc(Cl)c3)C[C@@H]42)cc1 | 28 | -5 | 2 | . | . | . | .
C=CCN=C1NC(c2cccc(Cl)c2)C(C(=O)OC)=C(C)N1Cc1cccc(C(F)(F)F)c1 (stereo not drawn) | . | -12 | . | . | . | . | .
CC(=O)c1cccc(Nc2cc(C)nc3ccc(C)cc23)c1 | -9 | 11* | 4 | 13 | 0 | 1 | 0
CCOc1ccc(-n2c(SCC(=O)Nc3ccccc3-c3ccccc3)nnc2-c2ccccc2)cc1 | . | -4 | . | . | . | . | .
O=C(Nc1nc(=O)c2ccccc2s1)c1ccccc1 | -23 | 24* | -1 | 7 | 0 | 6 | 9.6*
Fc1ccc(/C=C\c2nccc3c2[nH]c2ccccc23)cc1 | 18 | 16* | 0 | 35 | 0 | 4 | 3
